pEC50: −log10 of the molar value. Active and inactive are the calls of the source. The rule behind the calls is not given here.
Columns and labels:
[1] = tested on: Yellow fever virus; assay: Antiviral activity against 10^2 CCID50 Yellow fever virus Jimenez infected in syrian golden hamster assessed as serum survival of animal at 200 mg/kg/day, po administered twice daily for 8 days started 4 hrs prior to viral infection; assay type: functional, organism-based
[2] = tested on: Yellow fever virus; assay: Antiviral activity against Yellow fever virus 17D infected in African green monkey Vero cells assessed as inhibition of virus induced cytopathic effect […] by NR dye uptake assay; assay type: functional, cell-based
[3] = tested on: Yellow fever virus; assay: Antiviral activity against 10^2 CCID50 Yellow fever virus Jimenez infected in syrian golden hamster assessed as serum AST level in surviving animals at 400 mg/kg/day, po administered 4 days post viral infection; assay type: functional
[4] = tested on: Yellow fever virus; assay: Antiviral activity against 10^2 CCID50 Yellow fever virus Jimenez infected in syrian golden hamster assessed as serum AST level in non surviving animals at 400 mg/kg/day, po administered 4 days post viral infection; assay type: functional
[5] = tested on: Yellow fever virus; assay: Antiviral activity against 10^2 CCID50 Yellow fever virus Jimenez infected in syrian golden hamster assessed as serum AST level in surviving animals at 400 mg/kg/day, po administered 5 days post viral infection; assay type: functional
[6] = tested on: Yellow fever virus; assay: Antiviral activity against Yellow fever virus 17D infected in African green monkey Vero cells assessed as time required for inhibition of viral replication at 6400 uM up to 12 hrs post-viral infection; assay type: functional, cell-based
[7] = tested on: Yellow fever virus; assay: Antiviral activity against 10^2 CCID50 Yellow fever virus Jimenez infected in syrian golden hamster assessed as serum ALT level in non surviving animals at 400 mg/kg/day, po administered 5 days post viral infection; assay type: functional
[8] = tested on: Yellow fever virus; assay: Antiviral activity against 10^2 CCID50 Yellow fever virus Jimenez infected in syrian golden hamster assessed as mean day of death of mice at 400 mg/kg/day, po administered twice daily for 8 days started 4 day post infection; assay type: functional
[9] = tested on: Yellow fever virus; assay: Antiviral activity against 10^2 CCID50 Yellow fever virus Jimenez infected in syrian golden hamster assessed as serum AST level at 200 mg/kg/day, po administered twice daily for 8 days started 4 hrs prior to viral infection; assay type: functional, organism-based
[10] = tested on: Yellow fever virus; assay: Antiviral activity against 10^2 CCID50 Yellow fever virus Jimenez infected in syrian golden hamster assessed as mean day of death […] at 400 mg/kg/day, po administered twice daily for 8 days started 3 day post infection; assay type: functional
[11] = tested on: Yellow fever virus; assay: Antiviral activity against Yellow fever virus 17D infected in African green monkey Vero cells assessed as reduction in virus yield; assay type: functional
Outline: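 Virus yield reduction in Vero cells infected with YFV 17D after compound exposure, with progeny virus titred by CCID50. The EC90 was averaged over separate experiments.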

[12] = tested on: Yellow fever virus; assay: Antiviral activity against 10^2 CCID50 Yellow fever virus Jimenez infected in syrian golden hamster assessed as serum survival of animal at 100 mg/kg/day, po administered twice daily for 8 days started 4 hrs prior to viral infection; assay type: functional, organism-based
[13] = tested on: Yellow fever virus; assay: Antiviral activity against 10^2 CCID50 Yellow fever virus Jimenez infected in syrian golden hamster assessed as serum ALT level in surviving animals at 400 mg/kg/day, po administered 5 days post viral infection; assay type: functional
[14] = tested on: Yellow fever virus; assay: Antiviral activity against 10^2 CCID50 Yellow fever virus Jimenez infected in syrian golden hamster assessed as serum ALT level at 400 mg/kg/day, po administered daily for days started 5 day post viral challenge; assay type: functional
[15] = tested on: Yellow fever virus; assay: Antiviral activity against Yellow fever virus 17D infected in African green monkey Vero cells assessed as inhibition of virus induced cytopathic effect by luciferase reporter gene assay; assay type: functional, cell-based

Q: Which Activity [1] does the source give for `NC(=O)c1nc(F)cnc1O` [FAVIPIRAVIR] here?
A: Active

Q: What about the pEC50 [2] of the same compound?
A: 3.57

Q: What about the Activity [3] of the same compound?
A: 132 IU/L

Q: What about the Activity [4] of the same compound?
A: 189 IU/L

Q: What about the Activity [5] of the same compound?
A: 153 IU/L

Q: What about the Activity [6] of the same compound?
A: Active

Q: And the Activity [7]?
A: 332 IU/L

Q: And the Time [8]?
A: 6.5 days

Q: And the Activity [9]?
A: inactive

Q: What about the Time [10] of the same compound?
A: 7 days

Q: And the EC90 [11]?
A: 330 µM

Q: And the Activity [12]?
A: inactive

Q: And the Activity [13]?
A: 64 IU/L

Q: What about the Activity [14] of the same compound?
A: 157 IU/L

Q: And the pEC50 [15]?
A: 3.57
